Screens as filed in PubChem BioAssay.
ERAP1 HTS inh = human ERAP1 aminopeptidase inhibitors, primary screen, biochemical, single point, plate reader | Endoplasmic reticulum aminopeptidase 1 (Homo sapiens), Q9NZ08 | recombinant ERAP1, Leu-AMC fluorescence, 60 min | inhibition, % at 10.7 µM | actives 0.15% (n = 340,000);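 active = mean replicate inhibition of at least 30%, or all replicates individually reaching that 30% level; inactive = mean below 30% and not every replicate reaching it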;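 also: 0% = neutral control wells and 100% = L-leucinethiol positive control wells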
CAL PDZ FP-1 = CAL PDZ peptide-binding inhibitors, primary screen, biochemical, fluorescence polarization, Cer-tagged CAL PDZ, HTS; purified CAL PDZ, TMR-peptide fluorescence polarization, 1 h; inhibition, % at 20 µM; actives 0.02% (n = 330,000); AID 504414, 2011;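 active = highest replicate inhibition of at least 40%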;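 also: plate controls were DMSO neutral control wells for no effect and unlabeled competitor peptide control wells for full effect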
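material = purified tagged CAL PDZ domain construct (CerCALP) | buffer or medium = sodium phosphate/NaCl buffer pH 7.4 with TCEP, IgG, Thesit | reagent = TMR-labelled reporter peptide T*-PRC34 bound in PDZ groove | incubation = 1 h room-temperature incubation prior to read | measured by = fluorescence polarization (mP) | evaluation = percent inhibition from loss of millipolarization | control set = unlabelled peptide and DMSO controls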
SIRT5 inh = SIRT5 desuccinylase inhibitors, primary screen, biochemical, fluorescence imaging, single point, set 5 | NAD-dependent protein deacylase sirtuin-5, mitochondrial (Homo sapiens), Q9NXA8 | Purified SirT5, succinyl-peptide AMC, trypsin-coupled fluorescence | inhibition, % at 15 µM | actives 1.1% (n = 330,000); in the data active = inhibition above about 15%; inconclusive = no clear call, values can overlap the other calls
Target sequence (Q9NXA8 whole entry, looked up): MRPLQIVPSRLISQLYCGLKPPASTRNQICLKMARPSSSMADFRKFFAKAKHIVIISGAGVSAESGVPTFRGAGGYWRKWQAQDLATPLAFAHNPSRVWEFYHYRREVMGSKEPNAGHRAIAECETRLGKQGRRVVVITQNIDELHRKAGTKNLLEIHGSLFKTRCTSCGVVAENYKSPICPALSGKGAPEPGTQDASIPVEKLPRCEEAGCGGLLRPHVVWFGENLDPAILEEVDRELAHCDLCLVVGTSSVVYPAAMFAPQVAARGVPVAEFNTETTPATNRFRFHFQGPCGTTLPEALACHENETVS
CAL PDZ FP-2 = untagged CAL PDZ binding inhibitors, primary screen, biochemical, fluorescence polarization, HTS. Golgi-associated PDZ and coiled-coil motif-containing protein (Homo sapiens), Q9HD26. purified CAL PDZ, TMR-peptide fluorescence polarization, 1 h. inhibition, % at 24.9 µM. actives 0.92% (n = 300,000). AID 602252, 2012;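 active = mean inhibition of at least 30% with at least half of replicates also reaching 30%; inconclusive = no clear call, values can overlap the other calls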;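 also: 0% = DMSO neutral control and 100% = excess unlabeled competitor peptide PRC23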
DENV2 CPE = inhibitors of DENV2 cytopathic effect, primary screen, cell-based, plate reader, single concentration; CPE inhibition, % at 9.99 µM; DENV2-infected cells, cytopathic effect rescue; actives 1.7% (n = 350,000); in the data active = CPE inhibition above about 20%, passing the limit was not always enough; inconclusive = no clear call, values can overlap the other calls; tested in BHK-21 cells;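 also: 0% = median of neutral control wells and 100% = median of positive control wells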
S100A4 MyoIIA = inhibitors of S100A4-myosin IIA peptide binding, primary screen, biochemical, fluorescence polarization, TAMRA-MyoIIA peptide | Protein S100-A4 (Homo sapiens), P26447 | inhibition, % at 10.7 µM | actives 0.14% (n = 360,000);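 active = mean inhibition of at least 70% across replicates, with every replicate also reaching that level; inconclusive = mean inhibition reaches 70% but some replicates fall short; inactive = mean inhibition below 70%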
Target sequence (P26447 whole entry, looked up): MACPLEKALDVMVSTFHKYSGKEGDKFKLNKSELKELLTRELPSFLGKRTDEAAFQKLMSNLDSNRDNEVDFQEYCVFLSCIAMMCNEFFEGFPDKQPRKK
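Material: human S100A4 monomer with TAMRA-labelled myosin IIA peptide; buffer or medium: HEPES pH 7.2 with CaCl2, KCl, NaCl, DTT, Triton; compound dosing: one concentration per compound; schedule: 5 min incubation before reading; benchmarks: neutral control DMSO, positive control TFP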
An asterisk follows results filed as active; ? = inconclusive; nt = no result shown; + = active, no number. Only some compounds are listed: those with a hit (about 2.9% of all), similar ones and a draw of the others.

SMILES	ERAP1 HTS inh	CAL PDZ FP-1	SIRT5 inh	CAL PDZ FP-2	DENV2 CPE	S100A4 MyoIIA
O=C(Nc1ccccc1F)N[C@@H]1CC[C@@H](CCNC(=O)C2CCCCC2)O[C@@H]1CO	8	nt	2	nt	-5	14
CO[C@H]1CN(C)C(=O)c2ccc(NC(=O)c3ccno3)cc2OC[C@H](C)NC[C@@H]1C	1	nt	2	nt	3	-58
CC1CCCCC12NC(=O)N(CC(=O)NCc1ccccc1Cl)C2=O (centres undefined)	2	0	2	-4	-1	-2
O=C(N/N=C/c1ccccc1F)c1ccccc1OCc1ccccc1	0	-3	0	nt	-1	-2
CCCNC(=O)[C@@H]1[C@@H](CO)[C@@H]2Cn3c(cccc3=O)[C@@H]2N1C(=O)C1CCC1	3	nt	7	nt	-4	106*
COc1ccc(NC(=O)Nc2ccc3c(c2)CC(=O)N([C@H](C)CO)C[C@@H](C)[C@H](CN(C)S(=O)(=O)c2cn(C)cn2)O3)cc1	2	nt	1	nt	75*	-7
CN(Cc1nccs1)C(=O)c1ccc(OC2CCN(Cc3ccccn3)CC2)cc1	2	-1	-4	nt	42*	0
C[C@@H]1CN([C@H](C)CO)C(=O)c2cc(NC(=O)CCC(F)(F)F)ccc2O[C@H]1CN(C)Cc1ccc(C(=O)O)cc1	-1	nt	-1	nt	-4	-57
CC1=C(C(=O)N(C(C)C)C(C)C)CC(CC(=O)NC2CCCCC2)C(=O)N1CCCN1CCCC1=O (centres undefined)	-5	nt	33*	nt	3	-3
O=C(Nc1ccc(F)cc1)N1CCCCN2[C@H](CO)[C@H](c3ccc(-c4ccncc4)cc3)[C@H]2C1	0	nt	-1	nt	-10	5
COc1ccc(S(=O)(=O)N(C)C[C@H]2OCCCC[C@@H](C)Oc3ccc(NC(=O)CCCN(C)C)cc3C(=O)N([C@H](C)CO)C[C@@H]2C)cc1	-1	nt	-4	nt	6	3
C[C@@H]1CN([C@@H](C)CO)C(=O)c2ccccc2-c2ccccc2CO[C@H]1CN(C)C(=O)N[C@H](C)c1ccccc1	-2	nt	-1	nt	2	-15
Cc1nnc(SCC(=O)NC(C)(C)C)n1NCc1ccc(N(C)C)cc1	6	-4	-3	74*	3	2
COc1ccc(CC(=O)OCC(=O)c2ccc[nH]2)cc1	2	-2	-1	2	2	2
CC(C)COC(=O)N(C)C[C@H]1OCc2cnnn2CCCC(=O)N([C@@H](C)CO)C[C@@H]1C	0	nt	-1	nt	-5	6
CC(=O)OCCCCCCCCCCC[N+]1(C)CCCCC1	88*	0	-3	0	1	-2
C[C@H](CO)N1C[C@H](C)[C@@H](CN(C)Cc2ccncc2)OCCCC[C@H](C)Oc2ccc(NS(=O)(=O)c3cn(C)cn3)cc2C1=O	-3	nt	0	nt	-7	-2
CC=Cc1ccc2n(c1=O)C[C@@H]1[C@@H](CO)[C@H](C(=O)NCC3CCCCC3)N(C(=O)CC)[C@H]21 (mixture of isomers)	nt	nt	1	nt	nt	nt
CN1C(=O)c2cc(NC(=O)c3ccc(F)c(F)c3)ccc2OC[C@@H]2O[C@@H](CC(=O)N3CCOCC3)CC[C@@H]21	1	nt	4	nt	1	0
C[C@@H]1CCCCO[C@H](CN(C)CC2CC2)[C@H](C)CN([C@@H](C)CO)C(=O)c2cc(NS(=O)(=O)c3cccs3)ccc2O1	0	nt	5	nt	42*	-62
Oc1ccccc1C=NCCCCCCN=Cc1ccccc1O	-2	0	1	+	3	-1
C[C@H]1CN([C@@H](C)CO)C(=O)c2cc(NC(=O)CCN3CCOCC3)ccc2O[C@H]1CN(C)C	1	nt	-8	nt	9	6
O=C1OC(=O)c2c(Br)c(Br)c(Br)c(Br)c21	-3	-1	nt	-4	39*	9
CO[C@H]1CN(C)C(=O)c2ccc(NS(C)(=O)=O)cc2OC[C@@H](C)N(Cc2nccs2)C[C@@H]1C	-1	nt	-12	nt	-1	8
O=C(Nc1cc(F)ccc1F)N1CC(=O)N2[C@H](C1)[C@@H](c1ccc(-c3ccccc3)cc1)[C@@H]2CO	2	nt	4	nt	-8	8
SMILES	ERAP1 HTS inh	CAL PDZ FP-1	SIRT5 inh	CAL PDZ FP-2	DENV2 CPE	S100A4 MyoIIA
COc1cccc(C(=O)Nc2ccc3c(c2)C(=O)N(C)C[C@H](OC)[C@H](C)CN(C(=O)C2CCCC2)[C@@H](C)CO3)c1	-1	nt	1	nt	38*	0
C[C@H](CO)N1C[C@H](C)[C@H](CN(C)CC2CCCCC2)Oc2ccc(NC(=O)Nc3ccc(C(F)(F)F)cc3)cc2CC1=O	2	nt	-2	nt	12	-47
C[C@H](CO)N1C[C@H](C)[C@H](CN(C)CC2CC2)OCc2ccccc2-c2c(n(C)c3ccccc23)C1=O	-7	nt	9	nt	1	90*
COc1cc(CC(NC(C)=O)C(=O)NC2CCN(C(=O)Nc3ccccc3Cl)CC2)cc(OC)c1 (centres undefined)	0	-1	6	-8	-3	0
C[C@@H]1CN([C@H](C)CO)C(=O)c2cc(-c3ccccc3F)cnc2O[C@H]1CN(C)C(=O)C1CCOCC1	0	nt	4	nt	0	13
C[C@@H]1CCCCO[C@@H](CN(C)S(=O)(=O)c2cccs2)[C@H](C)CN([C@H](C)CO)C(=O)c2cc(NS(=O)(=O)c3cccs3)ccc2O1	-1	nt	-1	nt	4	-2
NC(=O)C[N+]1(CC#CC(O)(c2ccccc2)c2ccccc2)CCCC1	47*	-2	-2	2	5	-3
CC(C)OCCCn1c(SCC(=O)N2CCCC2=O)nc2ccccc2c1=O	-2	-2	-2	-3	-7	-2
COc1ccccc1NC(=O)Nc1ccnn1Cc1cccs1	nt	-1	nt	57*	nt	nt
CCOc1ccc(NC(=S)NC(=O)C2CCCC2)cc1	-5	0	5	32*	-5	2
